Shown are actives, neighbours in structure and some others; about 2.5% of the full set was active somewhere.
UHRF1 MBD2 ctr = blocks human UHRF1 binding to methylated DNA; 370,000 tested, 0.75% active; UHRF1 binding to methylated oligo, TR-FRET; inhibition, % at 4.4 µM; Q96T88; in the data active means inhibition above about 21%;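 further: UHRF1 SRA domain binding a hemimethylated CpG hairpin DNA probe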
SUMO1-SIM PPI = modulators of human SUMO1-mediated protein-protein interactions; P63165; SUMO1 binding to a labelled peptide, TR-FRET, 1 h; inhibition, % at 20 µM; 360,000 tested, 0.33% active
Pemphigus Ab inh = human desmoglein-3 autoantibody binding inhibition | DSG3-coupled beads, scFv-anti-DSG3-GFP binding, flow cytometry; hits give low values | AID 588358 | 310,000 tested, 0.48% active | binding (percent of control), % at 10 µM;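 active means binding more than 3 SD below its plate's average and above zero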;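 further: hits lower antibody fragment binding to DSG3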
DNMT1 block = blocks human DNA methyltransferase DNMT1 | DNMT1 molecular beacon, Hinp1I cleavage, fluorescence | inhibition (reported as % activation of signal), % at 10 µM | 360,000 tested, 0.83% active; in the data active means inhibition above about 50%
NS3 helicase inh = blocks Hepatitis C virus NS3 helicase unwinding | 290,000 tested, 0.56% active | inhibition, % at 10.9 µM | NS3 helicase DNA unwinding, Cy5 molecular beacon fluorescence;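 active means inhibition above the mean of all tested compounds plus 3 SD, set per campaign, cut at about 35% in these data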
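Measured by: Cy5 fluorescence, 0 and 60 min reads / Assay system: NS3 helicase fragment of HCV / Control set: low DMSO, high thioflavine S at 110 µM / Times: 1 h reaction at 25 °C, ATP-initiated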
MBD2 DNA inh = inhibitors of human MBD2 binding to methylated oligonucleotide. 370,000 tested, 0.31% active. inhibition, % at 4.4 µM. TR-FRET. Q9UBB5; in the data active means inhibition above about 13%
NS3 hel confirm = confirmation of Hepatitis C virus NS3 helicase inhibitors. NS3 helicase DNA unwinding, Cy5 molecular beacon fluorescence. AID 1943. 1,600 tested, 31% active. shares compounds with NS3 helicase inh. inhibition, % at 10.9 µM;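 active means inhibition above the mean of all tested compounds plus 3 SD, cutoff set per campaign, cut at about 36% in these data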
DNA FID counter = counter-screen for HCV NS3 helicase inhibitors: DNA intercalator displacement. shares compounds with NS3 helicase inh. DNA fluorescent intercalator displacement, fluorescence. inhibition, % at 7.9 µM. 1,600 tested, 4% active. AID 1945;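 further: higher means more displacement of ethidium bromide from the DNA hairpin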
Numbers stand for hits; . = inactive; ? = inconclusive; / = no result given. Unless noted, no stated cut-off is given here; in the data, active means inhibition above about 37%; inactive means the rest.

SMILES	UHRF1 MBD2 ctr	SUMO1-SIM PPI	Pemphigus Ab inh	DNMT1 block	NS3 helicase inh	MBD2 DNA inh	NS3 hel confirm	DNA FID counter
O=C(NC1CCCC1)C(=O)N(c1ccccc1F)C(C(=O)NCC1CCCO1)c1cccs1 (stereo not drawn)	.	.	.	.	36.5	.	.	.
O=C(O)c1cc(N2N=C(C(F)(F)F)/C(=C/C=C/c3ccco3)C2=O)ccc1Cl	97.5	104.9	.	83.9	60.8	108.4	80.0	70.8
NC1=C(c2ccccc2)C(=O)NC1=O	.	.	?	.	37	.	.	.
O=C(CNc1ccc2ccccc2c1)N/N=C/c1ccc([N+](=O)[O-])o1	.	.	.	.	54.7	.	.	.
Cc1cccc(NC(=S)NN2CCOCC2)c1C	.	.	.	.	.	.	/	/
CC1CCCC(NC(=O)COC(=O)CCC(=O)c2cccs2)C1C (stereo not drawn)	.	.	.	.	/	.	/	/
O=C(O)CCc1ccc(-c2ccc(Cl)cc2)n1Cc1ccco1	.	.	.	.	36.4	.	68.0	.
CCN(Cc1cc(OC)c(OC)c(OC)c1)C(=S)Nc1cccc(SC)c1	.	.	.	.	.	.	/	/
CCOc1ccc(-n2c3nc4ccccc4nc3c3c(=O)n(Cc4ccco4)cnc32)cc1	/	/	/	/	.	/	/	/
CC1CN(Cc2c(O)ccc3c(=O)c(-c4ccccc4)coc23)CC(C)O1 (stereo not drawn)	.	.	.	.	.	.	/	/
Cc1ccc(-c2nn3c(C)nnc3s2)cc1NC(=O)c1ccc(Br)o1	.	.	.	.	.	.	/	/
CC(=O)c1cccc(Nc2nc(-c3cccnc3)cs2)c1	.	.	.	.	44.0	.	.	.
CC(CCc1ccccc1)NC(=O)C1CC1 (stereo not drawn)	.	.	.	.	/	.	/	/
NS(=O)(=O)c1ccc(N2C(=O)C(=O)/C(=C(/O)c3ccccc3)C2c2ccc(Cl)cc2)cc1 (stereo not drawn)	.	.	.	.	41	.	.	.
CCc1cc2cc3c(cc2nc1SCC(=O)Nc1c[nH]c(=O)[nH]c1=O)OCO3	.	.	?	.	40.6	.	.	.
OC(c1ccccc1)(c1ccccc1)C1CCN(C(=S)Nc2ccc(F)cc2)CC1	.	.	.	.	/	.	/	/
CCOc1ccc(-n2ccc(=O)c(C(=O)Nc3ccc(S(=O)(=O)Nc4nccs4)cc3)n2)cc1	.	.	.	.	37	.	.	.
Cc1ccc(Nc2cccccc2=O)cc1	.	.	.	.	45	.	.	.
O=C1OC(/C=C/c2ccc(Cl)cc2)=NC/1=C/c1ccco1	.	.	.	.	40.8	.	.	.
CC(=O)N1c2ccc(S(=O)(=O)NCCC(=O)NC3CCCC(C)C3C)cc2CC1C (stereo not drawn)	.	.	.	.	.	.	/	/
O=C(NN1C(=O)/C(=C\c2cccnc2)SC1=S)c1ccco1	47	.	.	.	.	.	/	/
CCOC(=O)C1=C(c2ccccc2)NC(=O)NC1c1cc(Br)c(O)c(OC)c1 (stereo not drawn)	.	.	.	.	.	.	/	/
O=C(c1cc2nc(C3CC3)cc(C(F)F)n2n1)N1CCOCC1	21	.	/	.	.	.	/	/
Cc1ccc(CNC(=O)Cn2nnc(C(=O)Nc3cccc(C)c3C)c2N)cc1	.	.	.	.	.	.	/	/
O=C(Cc1cccs1)Nc1nncs1	.	.	.	.	.	.	/	/
Cc1ccc(NC(=O)c2c3c(nc4ccccc24)CCC3)cc1	.	.	.	.	.	.	/	/
CN1CCN(CC(=O)Nc2nc(-c3ccccc3)cs2)CC1	.	.	.	.	.	.	/	/
COc1cccc2cc(-c3nnc(-c4ccccc4)o3)c(=O)oc12	21	.	.	.	.	.	/	/
